{"source": "paper PMC10613959", "about": "(Toxicological Sciences, 2023)", "key": {"[1]": {"assay": "Blood partitioning assay for Rbp", "format": "in vitro ADME", "details": "both, human", "outline": "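Fresh pooled mixed-gender human whole blood (lithium heparin) and reference plasma centrifuged from the same blood were each incubated with 5 µM test compound at 37°C, n = 3. Reactions were stopped at 0 and 60 min. Rbp was derived by LC-MS/MS from test compound concentration in control plasma versus whole-blood supernatant. Chlorthalidone 5 µM served as positive control.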"}, "Cross filtration": {"assay": "Cross filtration", "format": "in vitro ADME", "details": "both, human, pooled human plasma", "outline": "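Modified cross-ultrafiltration: 10 µM test compound in pooled mixed-gender human plasma, 60 min at 37°C, n = 3, then ultrafiltered beside blank plasma. Each retentate was mixed into the partner filtrate and the regenerated samples analysed by LC-MS/MS. Warfarin 10 µM was positive control. Stability was checked at 60 min against non-incubated control. Recovery-corrected mean PPB from filtrate; Fup = 100 − PPB.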"}, "[2]": {"assay": "Metabolic stability in primary human hepatocytes in suspension", "format": "in vitro ADME", "details": "human, cryopreserved human hepatocytes in suspension (5 donor pool)", "outline": "(§1)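 Cryopreserved human hepatocytes (5-donor pool, 0.8 × 10^6 cells/ml) in Williams E medium (25 mM HEPES, 2 mM L-glutamine) were incubated with test compound at 0.1, 1 and 10 µM, 37°C, n = 3. Sampled at 0, 15, 60, 90, 180 and 240 min; solvent ≤0.5% DMSO or 1% ACN. Heat-inactivated hepatocytes were the negative control. Parent loss was measured by LC-MS. CLint = −k·V (k, slope of log concentration vs time; V, incubation volume/cell number).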"}, "human hepatocytes": {"system": "human hepatocytes", "assay": "Metabolic stability in primary human hepatocytes in suspension", "format": "in vitro ADME", "details": "human suspension hepatocytes; compared with Naloxone", "outline": "as §1"}, "[3]": {"assay": "Skin absorption parameters", "design": "species or system human", "details": "Fitted", "outline": "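A skin model in GastroPlus TCAT started from in silico predicted values for the vehicle, stratum corneum, epidermis and dermis. Its diffusivities and partition coefficients were fitted to skin penetration data: receptor-fluid time course where available, plus skin wash and layer distribution. Parameters were adjusted to minimise model–data difference and then used in the human dermal model. Vehicle/water partitioning is formulation-specific.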"}, "[4]": {"assay": "Scaling of in vitro CLint to in vivo CLint and CLliver", "design": "species or system human", "details": "scaled from the mean in vitro CLint", "outline": "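Mean in vitro hepatocyte CLint was scaled to in vivo CLint (l/h) using a scaling factor: million cells per gram of liver × grams of liver weight. In vivo CLint was then converted to hepatic clearance with two variations of the well-stirred liver model.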"}, "[5]": {"assay": "PBK population simulation of plasma concentrations", "design": "species or system human", "outline": "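GastroPlus population simulations reproduced the clinical designs. Lotion or non-aerosol spray, 2 mg/cm2 over 75% body surface, once at 0 h on day 1 and 4 times daily at 2-h intervals on days 2–4 (mixed multiple-dose profile). Alternatively, a 4% formulation over 90% body surface, about 22 mg/kg bw, in 3 male and 3 female subjects. Simulated-mean/observed-mean ratios for Cmax and AUC0−t; 10th–90th percentiles generated.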"}, "[6]": {"details": "pig skin, 24 h, skin surface washed at 8 h; mean; ref Sasson et al. (2009); cited from earlier work"}, "[7]": {"details": "human plasma, dermal, ref Schauer et al., 2006, cited from earlier work"}, "[8]": {"details": "ref Shand, 1976; cited from earlier work"}}, "note": "Read-outs that look alike come from different tables or passages of the source."}
{"smiles": "Cc1ccc(/C=C2/C(=O)C3(C)CCC2C3(C)C)cc1", "note": "(stereo not drawn) [4-MBC, 4-methylbenzylidene camphor]", "values": [{"measurement": "blood plasma ratio at 60 min, 5 µM", "setting": "[1]", "result": 0.88}, {"measurement": "fraction unbound at 60 min, 10 µM", "setting": "Cross filtration", "result": 0.0004}, {"measurement": "hepatocyte CLint", "setting": "[2]", "result": 30, "unit": "µL/min/1e6 cells"}, {"measurement": "hepatocyte CLint at 0.1 µM", "setting": "[2]", "result": 34, "unit": "µL/min/1e6 cells"}, {"measurement": "hepatocyte CLint at 1 µM", "setting": "[2]", "result": 32.2, "unit": "µL/min/1e6 cells"}, {"measurement": "hepatocyte CLint at 10 µM", "setting": "[2]", "result": 23.8, "unit": "µL/min/1e6 cells"}, {"measurement": "depletion in suspension hepatocytes", "setting": "human hepatocytes", "result": "medium to fast depletion"}, {"measurement": "Dermis diffusivity", "setting": "[3]", "result": "3.0E−08", "unit": "cm^2/s"}, {"measurement": "Dermis/water partition coefficient", "setting": "[3]", "result": "2.0E+00"}, {"measurement": "Epidermis/water partition coefficient", "setting": "[3]", "result": "1.0E+02"}, {"measurement": "Stratum corneum diffusivity", "setting": "[3]", "result": "6.1E−11", "unit": "cm^2/s"}, {"measurement": "Stratum corneum/water partition coefficient", "setting": "[3]", "result": "1.0E+03"}, {"measurement": "Vehicle diffusivity", "setting": "[3]", "result": "7.8E−06", "unit": "cm^2/s"}, {"measurement": "Vehicle/water partition coefficient", "setting": "[3]; vehicle/formulation specific", "result": "4.0E+04"}, {"measurement": "In vivo CLint scaled", "setting": "[4]", "result": 216, "unit": "l/h/kg liver"}, {"measurement": "AUC0 − t Fold Difference (Simulated Mean/Observed Mean)", "setting": "[5]; Female", "result": 0.8}, {"measurement": "Cmax Fold Difference (Simulated Mean/Observed Mean)", "setting": "[5]; Female", "result": 0.9}, {"measurement": "AUC0 − t Fold Difference (Simulated Mean/Observed Mean)", "setting": "[5]; Male", "result": 0.6}, {"measurement": "Cmax Fold Difference (Simulated Mean/Observed Mean)", "setting": "[5]; Male", "result": 0.6}, {"measurement": "Dermal delivery (Epidermis + dermis + receptor fluid), 4-MBC", "setting": "[6]", "result": 3.17, "unit": "%"}, {"measurement": "Epidermis + Dermis, distribution of 4-MBC", "setting": "[6]", "result": 2.9, "unit": "%"}, {"measurement": "Receptor fluid, distribution of 4-MBC", "setting": "[6]", "result": 0.25, "unit": "%"}, {"measurement": "Skin excess, distribution of 4-MBC", "setting": "[6]", "result": 4.5, "unit": "%"}, {"measurement": "Total recovery, 4-MBC", "setting": "[6]", "result": 87.8, "unit": "%"}, {"measurement": "Total strips (1–40), distribution of 4-MBC", "setting": "[6]", "result": 80.1, "unit": "%"}, {"measurement": "Observed AUC0 − t, Geometric mean", "setting": "[7]; Female", "result": 485.6, "unit": "ng·h/mL"}, {"measurement": "Observed Cmax, Range", "setting": "[7]; Female", "result": "19.8 to 31.2", "unit": "ng/mL"}, {"measurement": "Observed AUC0 − t, Geometric mean", "setting": "[7]; Male", "result": 987.9, "unit": "ng·h/mL"}, {"measurement": "Observed Cmax, Range", "setting": "[7]; Male", "result": "19.8 to 83.9", "unit": "ng/mL"}]}
{"smiles": "CC(C)NCC(O)COc1cccc2ccccc12", "note": "(stereo not drawn) [propranolol]", "values": [{"measurement": "bound to plasma", "setting": "[8]", "result": "90%–95"}]}
